Test results published in publication PMC6453127 (Biochimica et biophysica acta. General subjects, 2017).
“Also recorded” adds a separate entry of the source. Blank lines part the entries; values can stand above or below the compound they belong to.

Key:
Hsp70 = Hsp70 (Homo sapiens, UniProt P0DMV8); assay: Transcreener ADP Hsp70 ATPase assay; type: biochemical; details: 0.5 μM Hsp70; up to 200 μM
Method in brief: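 Stopped with EDTA stop-and-detect buffer containing ADP² antibody-IRDye QC-1 and 8 nM ADP Alexa594 tracer, 1 h at RT. Endpoint fluorescence intensity read. Three experiments, four-parameter logistic fit.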

Hsp90β [1] = target: T1, Hsp90β (Homo sapiens, UniProt P08238); assay: Competitive displacement of FITC-GA; type: binding; details: competitor 3 nM to 3 μM; 60 nM Hsp90β, 5 nM FITC-GA
T1 sequence (P08238 whole entry): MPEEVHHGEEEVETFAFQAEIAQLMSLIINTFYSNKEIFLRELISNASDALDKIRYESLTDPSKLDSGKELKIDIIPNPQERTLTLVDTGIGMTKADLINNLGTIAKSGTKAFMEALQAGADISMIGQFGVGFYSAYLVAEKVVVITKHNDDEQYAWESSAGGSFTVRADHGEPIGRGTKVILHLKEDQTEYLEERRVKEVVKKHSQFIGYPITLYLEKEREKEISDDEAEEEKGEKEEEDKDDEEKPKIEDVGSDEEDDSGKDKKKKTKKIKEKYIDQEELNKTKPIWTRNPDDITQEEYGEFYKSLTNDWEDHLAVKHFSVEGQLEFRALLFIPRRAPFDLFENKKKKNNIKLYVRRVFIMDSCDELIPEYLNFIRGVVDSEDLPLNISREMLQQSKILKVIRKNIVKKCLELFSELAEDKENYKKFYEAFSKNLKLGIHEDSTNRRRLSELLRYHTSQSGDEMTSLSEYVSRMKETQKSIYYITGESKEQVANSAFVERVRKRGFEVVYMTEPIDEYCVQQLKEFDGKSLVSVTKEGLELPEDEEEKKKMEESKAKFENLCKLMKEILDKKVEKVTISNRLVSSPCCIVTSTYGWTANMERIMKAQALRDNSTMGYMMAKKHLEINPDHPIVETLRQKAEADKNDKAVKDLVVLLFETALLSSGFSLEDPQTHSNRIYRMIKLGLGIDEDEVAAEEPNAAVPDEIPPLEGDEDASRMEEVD

His6-Hsp90β CTD = His6-Hsp90β CTD (Homo sapiens, UniProt P08238); assay: BS3 crosslinking dimerization/oligomerization assay, His6-Hsp90β CTD; type: biochemical; details: for oligomerization state of His6-Hsp90β CTD (crosslinking): 2 μM protein, BS3 crosslinker
Chain of His6-Hsp90β CTD (P08238 530-724): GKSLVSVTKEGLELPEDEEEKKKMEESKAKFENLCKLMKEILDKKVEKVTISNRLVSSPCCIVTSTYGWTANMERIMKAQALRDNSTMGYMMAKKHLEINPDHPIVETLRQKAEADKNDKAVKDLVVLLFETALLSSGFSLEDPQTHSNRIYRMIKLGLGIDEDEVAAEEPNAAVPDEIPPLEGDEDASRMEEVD

Hsp90β [2] = target: T1, Hsp90β; assay: Transcreener ADP Hsp90 ATPase assay; type: biochemical
GST-Hsp90α CTD [3] = target: T2, GST-Hsp90α CTD (Homo sapiens, UniProt P07900); assay: ADH aggregation; type: biochemical; details: for inhibition of Hsp90 CTD chaperone (anti-aggregation) activity, ADH aggregation assay: 40 μM compound, 500 nM Hsp90 CTD, 55 °C, end point 90 min
Method in brief: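 Reaction: 6.2 μM equine ADH, with or without 500 nM GST-Hsp90α CTD and compound. Aggregation induced at 55 °C, read as absorbance at 360 nm every minute for 90 min. The 90-min endpoint was used, with the mean of ADH alone set to 100%. Three independent experiments.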

GST-Hsp90α CTD (626–732) = GST-Hsp90α CTD (626–732) (Homo sapiens, UniProt P07900); assay: DARTs assay with GST-Hsp90α CTD; type: binding; details: 200 μM compound
GST-Hsp90α NTD = GST-Hsp90α NTD (Homo sapiens, UniProt P07900); assay: BS3 crosslinking assay, GST-Hsp90α NTD; type: biochemical; details: 2 μM protein
Method in brief: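 2 μM protein buffer-exchanged into 50 mM NaPO₄ and 150 mM NaCl, then preincubated with compound for 1 h at room temperature. BS3 added at 66–200 μM final for 1 h at RT, then quenched with 50 mM Tris-HCl pH 7.5 for 15 min. Boiled in SDS dye, run on 10% SDS-PAGE, western-blotted and probed with anti-GST antibody.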

GST-Hsp90α CTD [4] = target: T2, GST-Hsp90α CTD; assay: BS3 crosslinking assay, GST-Hsp90α CTD; type: biochemical; details: 2 μM protein; NSC145366 10 μM to 100 μM
full-length Hsp90α = full-length Hsp90α (Homo sapiens, UniProt P07900); assay: BS3 crosslinking assay, full length Hsp90α; type: biochemical; details: 2 μM protein; BS3 crosslinker
Method in brief: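 Full-length Hsp90α used at 2 μM in 50 mM NaPO₄ and 150 mM NaCl, preincubated with compound for 1 h at room temperature. BS3 crosslinker added at 66–200 μM final for 1 h at RT, then quenched with 50 mM Tris-HCl pH 7.5 for 15 min. Analysed by 10% SDS-PAGE and western blot.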

GST-Hsp90α CTD [5] = target: T2, GST-Hsp90α CTD; assay: ATP-agarose pulldown, Hsp90 CTD; type: binding; details: 200 μM compound, 6 μM CTD
LNCaP cells = assay: Western blot of Hsp90 clients and heat shock proteins in LNCaP cells; type: cell-based; details: 48 h
Method in brief: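 ATCC LNCaP cells kept in ATCC-recommended medium, authenticated and used within 20 passages. Cells treated for 48 h, trypsinised, PBS-washed and lysed in RIPA with protease inhibitors, 1 mM PMSF, 0.1% Triton X-100 and 1 mM DTT. Protein measured by Bradford before western blot. Band intensities of treated samples expressed as percentage of vehicle.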

Chain of Hsp70 (P0DMV8 whole entry): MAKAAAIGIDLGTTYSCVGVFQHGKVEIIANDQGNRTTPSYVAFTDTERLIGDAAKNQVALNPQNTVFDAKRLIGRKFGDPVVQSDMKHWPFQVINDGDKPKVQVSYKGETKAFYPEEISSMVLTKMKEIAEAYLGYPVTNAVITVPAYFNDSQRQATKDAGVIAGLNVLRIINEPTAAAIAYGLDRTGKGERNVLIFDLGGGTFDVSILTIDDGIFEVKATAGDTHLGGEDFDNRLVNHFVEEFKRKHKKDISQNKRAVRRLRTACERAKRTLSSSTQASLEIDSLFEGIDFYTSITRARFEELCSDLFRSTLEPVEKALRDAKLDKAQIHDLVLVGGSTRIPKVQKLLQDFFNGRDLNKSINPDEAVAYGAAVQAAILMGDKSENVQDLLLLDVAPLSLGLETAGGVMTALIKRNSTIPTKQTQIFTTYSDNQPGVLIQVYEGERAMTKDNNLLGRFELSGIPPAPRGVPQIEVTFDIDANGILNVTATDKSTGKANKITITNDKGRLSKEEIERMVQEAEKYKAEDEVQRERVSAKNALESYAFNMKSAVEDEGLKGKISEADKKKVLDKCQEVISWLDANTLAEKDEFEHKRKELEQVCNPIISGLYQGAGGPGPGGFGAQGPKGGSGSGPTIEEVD

Structure (SMILES): C=CCNC1=C2C[C@@H](C)C[C@H](OC)[C@H](O)[C@@H](C)/C=C(\C)[C@H](OC(N)=O)[C@@H](OC)/C=C\C=C(/C)C(=O)NC(=CC1=O)C2=O [Analog 17-AAG, reference compound]
- inhibition of Hsp70 ATPase function (Hsp70): no effect on Hsp70 ATPase function

- competition with FITC-GA binding to Hsp90β (Hsp90β [1]): compete with fluorescently labeled GA
Structure (SMILES): CCNC(=O)c1noc(-c2cc(C(C)C)c(O)cc2O)c1-c1ccc(CN2CCOCC2)cc1 [AUY922]

- oligomerization state of His6-Hsp90β CTD (crosslinking) (His6-Hsp90β CTD): CTD monomer band was eliminated
- IC50 (Hsp90β [2]): ~262 µM
Structure (SMILES): CC(C)CNCC(O)COc1ccc(C(C)(C)c2ccc(OCC(O)CNCC(C)C)cc2)cc1 (stereo not shown) [Analog A8, 3,3’-((propane-2,2-diylbis(4,1-phenylene))bis(oxy))bis(1-(iso-butylamino)propan-2-ol)]

- oligomerization state of His6-Hsp90β CTD (crosslinking) (His6-Hsp90β CTD): CTD monomer band was eliminated
- IC50 (Hsp90β [2]): ~216 µM
Structure (SMILES): CN1CCN(CC(O)COc2ccc(C(C)(C)c3ccc(OCC(O)CN4CCN(C)CC4)cc3)cc2)CC1 (stereo not shown) [Analog A2, 3,3’-((propane-2,2-diylbis(4,1-phenylene))bis(oxy))bis(1-(4-methylpiperazin-1-yl)propan-2-ol)]

- IC50, Hsp90β ATPase function (Hsp90β [2]; 0.5 μM Hsp90β, 250 μM ATP, 37 °C 30 min): does not have a measurable IC50
Structure (SMILES): CC(C)(c1ccc(O)cc1)c1ccc(O)cc1 [BPA, Bisphenol A]
- inhibition of Hsp90 CTD chaperone (anti-aggregation) activity, ADH aggregation assay (GST-Hsp90α CTD [3]): did not exhibit inhibition; also recorded: Minimal inhibition

Structure (SMILES): CC(C)(c1ccc(OCC2CO2)cc1)c1ccc(OCC2CO2)cc1 (stereo not shown) [BADGE, bisphenol A diglycidyl ether]
- inhibition of Hsp90 CTD chaperone (anti-aggregation) activity, ADH aggregation assay (GST-Hsp90α CTD [3]): slight inhibition

Structure (SMILES): CO[C@@H]1[C@@H](O)[C@@H](O)[C@H](Oc2ccc3cc(NC(C)=O)c(=O)oc3c2C)OC1(C)C [KU-32, reference compound]
- protection of Hsp90 CTD from pronase degradation (DARTs) (GST-Hsp90α CTD (626–732)): protects the Hsp90 CTD from pronase degradation at levels comparable

Structure (SMILES): CO[C@H]1[C@H](OC(=O)c2ccc(C)[nH]2)[C@H](O)[C@@H](Oc2ccc3c(O)c(NC(=O)c4c[nH]c(C(=O)Nc5c(O)c6ccc(O[C@H]7OC(C)(C)[C@@H](OC)[C@H](OC(=O)c8ccc(C)[nH]8)[C@@H]7O)c(C)c6oc5=O)c4C)c(=O)oc3c2C)OC1(C)C [Cm A1, coumermycin A1, reference compound]
- oligomerization of GST-Hsp90α NTD (crosslinking) (GST-Hsp90α NTD): appears to decrease oligomerization of the NTD
- increase in ADH aggregation (GST-Hsp90α CTD [3]; 50 μM, positive control): ~ 40%
- oligomerization state of His6-Hsp90β CTD (crosslinking) (His6-Hsp90β CTD): increases the level of monomeric Hsp90 CTD
- oligomerization state of GST-Hsp90α CTD (crosslinking) (GST-Hsp90α CTD [4]): increases the level of CTD monomers
- oligomerization state of full-length Hsp90α (crosslinking) (full-length Hsp90α): slightly increases the monomer level of full-length Hsp90α
- inhibition of CTD binding to ATP-agarose (GST-Hsp90α CTD [5]): inhibits CTD binding to ATP

Structure (SMILES): CC(C)(c1ccc(OCC(O)CN2CCOCC2)cc1)c1ccc(OCC(O)CN2CCOCC2)cc1 (stereo not shown) [Analog A1, 3,3’-((propane-2,2-diylbis(4,1-phenylene))bis(oxy))bis(1-mor-pholinopropan-2-ol)]
- oligomerization state of His6-Hsp90β CTD (crosslinking) (His6-Hsp90β CTD): CTD monomer band was eliminated

- competition with FITC-GA binding to Hsp90β (Hsp90β [1]): compete with fluorescently labeled GA
Structure (SMILES): COC1=C2C[C@@H](C)C[C@H](OC)[C@H](O)[C@@H](C)/C=C(\C)[C@H](OC(N)=O)[C@@H](OC)/C=C\C=C(/C)C(=O)NC(=CC1=O)C2=O [GA, geldanamycin, reference compound]
- induction of classical heat shock response (Hsp70, Hsp27, Hsp40) (LNCaP cells): did induce the classical heat shock response
- BRCA1 expression level compared to DMSO (LNCaP cells; GA control): 9%

Structure (SMILES): CC(C)(c1ccc(OCC(O)CNCc2ccco2)cc1)c1ccc(OCC(O)CNCc2ccco2)cc1 (stereo not shown) [Analog A3, 3,3’-((propane-2,2-diylbis(4,1-phenylene))bis(oxy))bis(1-((fur-an-2-ylmethyl)amino)propan-2-ol)]
- oligomerization state of His6-Hsp90β CTD (crosslinking) (His6-Hsp90β CTD): oligomer formation was completely inhibited
- disruption of CTD dimer formation compared with Cm A1 (His6-Hsp90β CTD; His6-Hsp90β CTD, 200 μM BS3 (Fig. S10)): disrupt dimer formation more efficiently than Cm A1
